Reference: ChEMBL document CHEMBL3352107, “Development of radamide analogs as Grp94 inhibitors” (Bioorg Med Chem, 2014)
Activity calls are given as the source filed them. No cut-off for these calls is given here.

Columns and labels:
[1] = biological target: Endoplasmin (Homo sapiens) (UniProt P14625); assay: Inhibition of recombinant Grp94 (unknown origin) assessed as tracer bound at 25 uM after 24 hrs by fluorescence polarization assay relative to control; parameters: scale not given: the % may be the effect or the level left
Sequence of Endoplasmin (Homo sapiens) (P14625 whole entry, canonical isoform): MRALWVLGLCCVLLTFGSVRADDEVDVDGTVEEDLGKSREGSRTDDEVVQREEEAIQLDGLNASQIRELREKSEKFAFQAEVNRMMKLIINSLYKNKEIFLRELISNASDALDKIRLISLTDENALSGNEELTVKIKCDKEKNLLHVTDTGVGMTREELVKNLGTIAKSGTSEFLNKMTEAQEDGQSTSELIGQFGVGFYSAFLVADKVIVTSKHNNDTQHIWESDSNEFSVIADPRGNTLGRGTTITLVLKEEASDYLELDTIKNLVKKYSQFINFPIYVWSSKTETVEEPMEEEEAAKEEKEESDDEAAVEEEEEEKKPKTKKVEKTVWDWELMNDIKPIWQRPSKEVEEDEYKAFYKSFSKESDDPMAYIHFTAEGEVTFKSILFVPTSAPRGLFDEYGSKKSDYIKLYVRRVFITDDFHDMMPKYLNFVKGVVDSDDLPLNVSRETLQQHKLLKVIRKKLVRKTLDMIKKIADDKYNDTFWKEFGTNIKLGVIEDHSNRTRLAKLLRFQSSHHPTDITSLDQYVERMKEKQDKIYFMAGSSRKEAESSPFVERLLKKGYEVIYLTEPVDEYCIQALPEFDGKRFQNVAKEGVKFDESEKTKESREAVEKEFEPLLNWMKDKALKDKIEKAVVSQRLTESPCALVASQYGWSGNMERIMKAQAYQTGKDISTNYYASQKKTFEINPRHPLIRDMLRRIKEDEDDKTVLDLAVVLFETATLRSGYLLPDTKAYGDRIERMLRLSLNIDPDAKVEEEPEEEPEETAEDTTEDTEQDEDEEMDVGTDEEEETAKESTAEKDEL
In short: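 Single-point screen at 25 μM. Recombinant cGrp94 (10 nM) and FITC-geldanamycin tracer (6 nM) incubated 24 h at 4°C with rocking in HEPES pH 7.3 buffer containing molybdate, DTT, NP-40 and BGG (1% DMSO). Polarization read at 485/528 nm. Percent tracer bound scaled between DMSO mP (100%) and free tracer mP (0%). Geldanamycin 50 nM was the positive control. Triplicate.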

[2] = biological target: Heat shock protein HSP 90-alpha (Homo sapiens) (UniProt P07900); assay: Inhibition of Hsp90alpha in human RPMI18226 cells assessed as cyclin D1 degradation at 5 fold antiproliferative IC50 concentration by Western blot analysis; format: cell-based
In short: (§1)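 Cells plated in 6-well plates and exposed 24 h to high and low compound concentrations, 15 μM radicicol, or DMSO only (0.25% DMSO final). Lysed in MPER with protease inhibitors on ice and clarified at 4°C. Protein measured by BCA. 20 μg per lane run reducing on SDS-PAGE, blotted to PVDF and probed with specific antibodies, HRP secondary, chemiluminescence. For IGF-II, medium volumes normalized to equal actin were blotted.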

MDA-MB-231 [3] = assay: Inhibition of cell migration in human MDA-MB-231 cells assessed as reduction of cell migrated into scratched area after 16 to 24 hrs by wound healing assay; format: functional, cell-based
In short: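 Cells seeded at 200000/well and grown 24 h to a confluent monolayer at 37°C, 5% CO2. Each well scratched with a sterile pipet tip and photographed at 0 h. Compound added at 2.5 up to 25 μM (0.25% DMSO final). Migration into the wound photographed at 16 and 24 h. Quadruplicate wells on two different days.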

[4] = biological target: Heat shock protein HSP 90-alpha (Homo sapiens) (UniProt P07900); assay: Inhibition of Hsp90alpha in human RPMI18226 cells assessed as Akt degradation at 5 fold antiproliferative IC50 concentration by Western blot analysis; format: cell-based; in short: as §1
[5] = biological target: Endoplasmin (Homo sapiens) (UniProt P14625); assay: Inhibition of Gpr94 in human MDA-MB-231 cells assessed as decrease in IGF-II secretion at 1 to 10 uM by Western blot analysis; format: cell-based; in short: as §1
[6] = biological target: Endoplasmin (Homo sapiens) (UniProt P14625); assay: Binding affinity to Gpr94 in human MDA-MB-231 cells assessed as conformational change using 9G10 antibody by immunoblotting analysis; format: cell-based
In short: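 MDA-MB-231 cells treated overnight at 10 μM (high) or 1 μM (low). Radicicol 15 μM was the positive control and DMSO the negative control. Detergent lysates immunoprecipitated with the conformation-specific anti-Grp94 antibody 9G10, which recognizes only open, unliganded Grp94, on protein G magnetic beads. Precipitates immunoblotted for Grp94.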

[7] = biological target: Endoplasmin (Homo sapiens) (UniProt P14625); assay: Binding affinity to Gpr94 in human RPMI18226 cells using 9G10 antibody by immunoblotting analysis; format: cell-based
In short: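 Radicicol 15 μM was the positive control and DMSO the negative control. Detergent lysates pulled down with conformation-specific anti-Grp94 antibody 9G10 on protein G magnetic beads, then immunoblotted for Grp94.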

[8] = Antiproliferative activity against human RPMI18226 cells after 72 hrs by MTS/PMS proliferation assay; format: functional, cell-based; conditions: RPMI18226, 72 h
In short: (§2)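 Cells kept in RPMI1640 (RPMI 8226) or DMEM (MDA-MB-231) with nonessential amino acids, 2 mM L-glutamine, penicillin/streptomycin and 10% FBS at 37°C, 5% CO2. Seeded at 2000/well, attached overnight, then given compound across a concentration range in 1% DMSO final for 72 h. Viable cells read by MTS/PMS. 1% DMSO wells set as 100%. IC50 from separate triplicate experiments.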

MDA-MB-231 [9] = assay: Cytotoxicity against human MDA-MB-231 cells at 2.5 to 25 uM after 24 hrs; format: cell-based; conditions: mda-mb-231, 24 h
[10] = biological target: Endoplasmin (Homo sapiens) (UniProt P14625); assay: Inhibition of Gpr94 in human RPMI18226 cells assessed as decrease in IGF-II secretion at 0.25 to 2 fold antiproliferative IC50 concentration by Western blot analysis; format: cell-based; in short: as §1
[11] = biological target: Heat shock protein HSP 90-alpha (Homo sapiens) (UniProt P07900); assay: Inhibition of Hsp90alpha in human MDA-MB-231 cells assessed as cyclin D1 degradation at 80 uM by Western blot analysis; format: cell-based; in short: as §1
[12] = biological target: Heat shock protein HSP 90-alpha (Homo sapiens) (UniProt P07900); assay: Inhibition of Hsp90alpha in human MDA-MB-231 cells assessed as Akt degradation at 80 uM by Western blot analysis; format: cell-based; in short: as §1
MDA-MB-231 [13] = assay: Antiproliferative activity against human MDA-MB-231 cells after 72 hrs by MTS/PMS proliferation assay; format: functional, cell-based; conditions: MDA-MB-231, 72 h; in short: as §2
[14] = biological target: Endoplasmin (Homo sapiens) (UniProt P14625); assay: Inhibition of recombinant Grp94 (unknown origin) assessed as tracer bound at 25 uM after 24 hrs by fluorescence polarization assay relative to HSP90alpha (unknown origin)
In short: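 Compounds at 25 μM incubated 24 h with either cGrp94 or Hsp90α plus FITC-geldanamycin tracer (1% DMSO) to compare the two isoforms. Fluorescence polarization gave percent tracer bound, with DMSO as 100% and free tracer as 0%. Geldanamycin 50 nM was the positive control. Triplicate.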

| Structure (SMILES) | Activity [1] | further results |
| --- | --- | --- |
| COC(=O)c1c(O)cc(O)c(Cl)c1CCC(=O)Nc1ccc(C(C)C)cc1 | 59% | – |
| COC(=O)c1c(O)cc(O)c(Cl)c1CCC(=O)Nc1ccc(C#N)cc1 | 5.4% | – |
| COC(=O)c1c(O)cc(O)c(Cl)c1CCC(=O)Nc1ccccc1C(F)(F)F | 13.4% | – |
| COC(=O)c1c(O)cc(O)c(Cl)c1CCC(=O)N(O)c1ccccc1 | 2.5% | – |
| COC(=O)c1c(O)cc(O)c(Cl)c1CCC(=O)Nc1ccccc1F | 16.3% | – |
| COC(=O)c1c(O)cc(O)c(Cl)c1CCC(=O)NC1CCCCC1 | 26.1% | – |
| COC(=O)c1c(O)cc(O)c(Cl)c1CCC(=O)Nc1ccc(Br)cc1 | 2.1% | Ratio [14]: 27 |
| COC(=O)c1c(O)cc(O)c(Cl)c1CCC(=O)Nc1cccc(Cl)c1 | 0.1% | Ratio [14]: 25 |
| COC(=O)c1c(O)cc(O)c(Cl)c1CCC(=O)Nc1cccc(O)c1 | 3.5% | – |
| COC(=O)c1c(O)cc(O)c(Cl)c1CCC(=O)Nc1cccc(OC)c1 | 27.4% | – |
| COC(=O)c1c(O)cc(O)c(Cl)c1CCC(=O)Nc1ccccc1OC | 16.1% | – |
| COC(=O)c1c(O)cc(O)c(Cl)c1CCC(=O)Nc1cccc(-c2ccccc2)c1 | 46.8% | – |
| COC(=O)c1c(O)cc(O)c(Cl)c1CCC(=O)Nc1ccc(Br)cc1Br | 50.7% | – |
| COC(=O)c1c(O)cc(O)c(Cl)c1CCC(=O)NCCc1ccccc1 | 33% | – |
| COC(=O)c1c(O)cc(O)c(Cl)c1CCC(=O)Nc1cccc(C(F)(F)F)c1 | 39.4% | – |
| COC(=O)c1c(O)cc(O)c(Cl)c1CCC(=O)Nc1ccc(Br)c(Cl)c1 | 71.4% | – |
| COC(=O)c1c(O)cc(O)c(Cl)c1CCC(=O)NCc1ccccc1 | 65.8% | – |

Further lines, with some results ahead:

| Activity [1] | Structure (SMILES) | further results |
| --- | --- | --- |
| 6.6% | COC(=O)c1c(O)cc(O)c(Cl)c1CCC(=O)Nc1nccs1 | inhibition [2]: Active; inhibition (MDA-MB-231 [3]): Dose-dependent effect; inhibition [4]: Active; inhibition [5]: Active; Activity [6]: Dose-dependent effect; Activity [7]: Dose-dependent effect; IC50 [8]: 7.83 µM; Activity (MDA-MB-231 [9]): Non-toxic; inhibition [10]: Active; inhibition [11]: Active; inhibition [12]: Active; IC50 (MDA-MB-231 [13]): 16 µM |
| 11.6% | COC(=O)c1c(O)cc(O)c(Cl)c1CCC(=O)Nc1cncnc1 | – |
| 0.1% | COC(=O)c1c(O)cc(O)c(Cl)c1CCC(=O)Nc1ccc(Br)cn1 | – |
| 34.9% | COC(=O)c1c(O)cc(O)c(Cl)c1CCC(=O)Nc1ccncc1 | – |
| 10.2% | COC(=O)c1c(O)cc(O)c(Cl)c1CCC(=O)Nc1ncns1 | – |
| 19.5% | COC(=O)c1c(O)cc(O)c(Cl)c1CCC(=O)Nc1cnncn1 | – |
| 0.2% | COC(=O)c1c(O)cc(O)c(Cl)c1CCC(=O)Nc1ncccc1Br | – |
| 19.8% | COC(=O)c1c(O)cc(O)c(Cl)c1CCC(=O)Nc1ccccc1 | – |
| 8.7% | COC(=O)c1c(O)cc(O)c(Cl)c1CCC(=O)Nc1nncs1 | – |
| 0.1% | COC(=O)c1c(O)cc(O)c(Cl)c1CCC(=O)Nc1ccccc1Cl | Ratio [14]: 8 |
| 16.6% | COC(=O)c1c(O)cc(O)c(Cl)c1CCC(=O)Nc1cnccn1 | – |
| 14.9% | COC(=O)c1c(O)cc(O)c(Cl)c1CCC(=O)Nc1cccnc1 | – |
| 15.7% | COC(=O)c1c(O)cc(O)c(Cl)c1CCC(=O)Nc1ccc(Cl)cc1 | – |
| 18% | COC(=O)c1c(O)cc(O)c(Cl)c1CCC(=O)Nc1ccccc1O | – |
| 15.7% | COC(=O)c1c(O)cc(O)c(Cl)c1CCC(=O)Nc1ccc(N)cc1 | – |
